Columns and labels:
Caulobacter vibrioides = assay: Compound was tested against gram-negative Caulobacter crescentus, strain NA 1000 bacteria; assay type: functional, organism-based; conditions: read-out: Log 1/IC50 (converted)
Summary of the method: (§1)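 Sequential broth macrodilution. S. aureus was grown in TSB at 37 °C and C. crescentus in PYE (peptone, yeast extract, 0.8 mM MgSO4, 0.5 mM CaCl2) at 30 °C. Inoculum was an 8 h exponential culture diluted to about 2 × 10^5 bacteria/mL and added 1:1 to 2-fold serial dilutions. Incubation was 12 h (S. aureus) or 20 h (C. crescentus). Growth was read at A600, and the 50% growth inhibition concentration is reported as log(1/IC50), µmol/mL.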

Staphylococcus aureus = assay: Activity against gram-positive Staphylococcus aureus strain ATCC 25923 bacteria; assay type: functional, organism-based; conditions: read-out: Log 1/IC50 (converted); summary of the method: as §1

| IC50 (Caulobacter vibrioides) [mM] | IC50 (Staphylococcus aureus) [mM] | Structure (SMILES) |
| --- | --- | --- |
| 50.1 | 10 | CC(=O)Oc1ccc(Cl)cc1C(=O)/C=C/c1ccc([N+](=O)[O-])o1 |
| – | 3.98 | CCc1ccc(OC(C)=O)c(C(=O)/C=C/c2ccc([N+](=O)[O-])o2)c1 |
| – | 11.7 | O=C(/C=C/c1ccc([N+](=O)[O-])o1)c1cc(Cl)ccc1O |
| – | 15.8 | CCc1ccc(O)c(C(=O)/C=C/c2ccc([N+](=O)[O-])o2)c1 |
| 42.7 | 6.92 | CC(=O)Oc1ccccc1C(=O)/C=C/c1ccc([N+](=O)[O-])o1 |
| – | 4.79 | CC(=O)Oc1ccc(C)cc1C(=O)/C=C/c1ccc([N+](=O)[O-])o1 |
| – | 6.61 | Cc1ccc(O)c(C(=O)/C=C/c2ccc([N+](=O)[O-])o2)c1 |
| 14.8 | 16.2 | CC(=O)Oc1ccc([N+](=O)[O-])cc1C(=O)/C=C/c1ccc([N+](=O)[O-])o1 |

The remaining lines, values behind:

| Structure (SMILES) | IC50 (Caulobacter vibrioides) [mM] | IC50 (Staphylococcus aureus) [mM] |
| --- | --- | --- |
| N#Cc1ccc2c(c1)C(=O)/C(=C/c1ccc([N+](=O)[O-])o1)O2 | 4.57 | 3.16 |
| COc1ccc2c(c1)C(=O)/C(=C/c1ccc([N+](=O)[O-])o1)O2 | 1.05 | 0.151 |
| Cc1ccc2c(c1)C(=O)/C(=C/c1ccc([N+](=O)[O-])o1)O2 | 1.26 | 0.115 |
| CCCc1ccc2c(c1)C(=O)/C(=C/c1ccc([N+](=O)[O-])o1)O2 | 3.09 | 0.447 |
| CCc1ccc2c(c1)C(=O)/C(=C/c1ccc([N+](=O)[O-])o1)O2 | 2.75 | 0.447 |
| O=C(/C=C/c1ccc([N+](=O)[O-])o1)c1ccccc1O | 64.6 | 7.24 |
| O=C1/C(=C/c2ccc([N+](=O)[O-])o2)Oc2ccccc21 | 1.29 | 0.302 |
| O=C(/C=C/c1ccc([N+](=O)[O-])o1)c1cc([N+](=O)[O-])ccc1O | 14.8 | 17 |
| O=C1/C(=C/c2ccc([N+](=O)[O-])o2)Oc2ccc(Br)cc21 | 3.16 | 0.661 |
| O=C1/C(=C/c2ccc([N+](=O)[O-])o2)Oc2ccc(Cl)cc21 | 5.25 | 0.575 |
| O=C1/C(=C/c2ccc([N+](=O)[O-])o2)Oc2ccc([N+](=O)[O-])cc21 | 11.7 | 3.98 |

From ChEMBL document CHEMBL1134663, “Investigation of 5-nitrofuran derivatives: synthesis, antibacterial activity, and quantitative structure-activity relationships” (J Med Chem, 2001)
